# Measurements: ChEMBL document CHEMBL4390645, “Novel prenyloxy chalcones as potential leishmanicidal and trypanocidal agents: Design, synthesis and evaluation” (Eur J Med Chem, 2019)
# Activity calls are given as the source filed them. The rule behind the calls is not given here.
# Legend:
# [1] = Selectivity index, ratio of CC50 for mouse J774.A1 cells to IC50 for antitrypanosomal activity against Trypanosoma cruzi MHOM/MX/1994/INC5 epimastigotes; assay type: toxicity; settings: read-out: Ratio CC50/IC50
# Summary of the method: (§1)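 SI = CC50 (J774A.1, 20 h MTT) divided by parasite IC50 (24 h MTT), both Probit-derived.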
# [2] = test system: Leishmania mexicana; assay: Antileishmanial activity against Leishmania mexicana MNYC-BZ/62/M379 promastigotes assessed as growth inhibition measured after 24 hrs by MTT assay; assay type: functional, organism-based; settings: MNYC-BZ/62/M379, 24 h
# Summary of the method: (§2)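 Stationary-phase (7-day) metacyclic promastigotes, 5 x 10^5 per well in 100 µL RPMI 1640 with 10% heat-inactivated FBS and penicillin-streptomycin. Compounds from 10 mg/mL DMSO stock, diluted in PBS. Screen at 10 µg/mL in triplicate; actives serially diluted from 20 µg/mL. 27°C, dark, 24 h, then MTT 24 h. SDS/HCl solubilization, A570 vs blank. IC50 by Probit. Amphotericin B reference.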
# [3] = test system: Trypanosoma cruzi; assay: Antitrypanosomal activity against Trypanosoma cruzi MHOM/MX/1994/INC5 epimastigotes assessed as growth inhibition measured after 24 hrs by MTT assay; assay type: functional, organism-based; settings: MHOM/MX/1994/INC5, 24 h
# [4] = test system: Trypanosoma cruzi; assay: Antitrypanosomal activity against Trypanosoma cruzi MHOM/MX/1994/INC5 epimastigotes assessed as metabolic inhibition at 10 ug/ml after 24 hrs by MTT assay relative to control; assay type: functional; settings: MHOM/MX/1994/INC5, 24 h
# [5] = Selectivity index, ratio of CC50 for mouse J774.A1 cells to IC50 for antileishmanial activity against Leishmania mexicana MNYC-BZ/62/M379 promastigotes; assay type: toxicity; settings: read-out: Ratio CC50/IC50; summary of the method: as §1
# [6] = test system: Leishmania mexicana; assay: Antileishmanial activity against Leishmania mexicana MNYC-BZ/62/M379 promastigotes assessed as metabolic inhibition at 10 ug/ml after 24 hrs by MTT assay relative to control; assay type: functional; settings: MNYC-BZ/62/M379, 24 h; summary of the method: as §2
# [7] = Cytotoxicity against mouse J774.A1 cells assessed as reduction in cell viability measured after 20 hrs by MTT assay; assay type: cell-based
# Summary of the method: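 J774A.1 macrophages, 5x10^4/well, preincubated 24 h at 37 °C, 5% CO2. Compounds at several concentrations in triplicate for 20 h, untreated cells as control. MTT added for 4 h, then 10% SDS/0.01N HCl, absorbance read. CC50 by Probit concentration-response.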
# [8] = test system: Leishmania major; assay: Antileishmanial activity against Leishmania major amastigotes; assay type: functional, organism-based
# [9] = test system: Leishmania donovani; assay: Antileishmanial activity against Leishmania donovani amastigotes; assay type: functional, organism-based
# [10] = test system: Leishmania mexicana; assay: Antileishmanial activity against Leishmania mexicana MNYC-BZ/62/M379 promastigotes assessed as metabolic inhibition at 0.5 ug/ml after 24 hrs by MTT assay relative to control; assay type: functional; settings: MNYC-BZ/62/M379, 24 h
# [11] = test system: Leishmania mexicana; assay: Induction of morphological changes in Leishmania mexicana MNYC-BZ/62/M379 promastigotes assessed as rounded cells at 3 multiples of IC50 concentration and measured after 24 hrs by giemsa staining using light microscopic method; assay type: functional, organism-based
# [12] = test system: Leishmania mexicana; assay: Induction of morphological changes in Leishmania mexicana MNYC-BZ/62/M379 promastigotes assessed as decrease in cell density at 1.25 to 20 ug/ml measured after 24 hrs by giemsa staining using light microscopic method; assay type: functional, organism-based
# Summary of the method: (§3)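 Parasites exposed 24 h to a range of compound concentrations, Giemsa-stained, examined by light microscopy at 100x for morphology and cell density.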
# [13] = test system: Trypanosoma cruzi; assay: Induction of morphological changes in Trypanosoma cruzi MHOM/MX/1994/INC5 epimastigotes assessed as decrease in cell density measured after 24 hrs by giemsa staining using light microscopic method; assay type: functional, organism-based; summary of the method: as §3
# [14] = test system: Leishmania mexicana; assay: Induction of morphological changes in Leishmania mexicana MNYC-BZ/62/M379 promastigotes assessed as decrease in flagella length at 3 multiples of IC50 concentration and measured after 24 hrs by giemsa staining using light microscopic method; assay type: functional, organism-based
# [15] = test system: Leishmania mexicana; assay: Induction of morphological changes in Leishmania mexicana MNYC-BZ/62/M379 promastigotes assessed as cell death at 3 multiples of IC50 concentration and measured after 24 hrs by giemsa staining using light microscopic method; assay type: functional, organism-based
structure (smiles),measurement,setting,value
COc1cc(C(=O)/C=C/c2cc(OC)c(OC)c(OC)c2)ccc1OCC=C(C)C,selectivity ratio,[1],1.43
same,IC50,[2],20.7 µM
same,IC50,[3],17.8 µM
same,inhibition at 10 µg/mL,[4],80.3%
same,selectivity ratio,[5],1.24
same,inhibition at 10 µg/mL,[6],59.1%
same,CC50 at 20 h,[7],25.6 µM
CC(C)=CCC/C(C)=C/COc1ccccc1/C=C/C(=O)c1ccccc1,IC50,[8],1.4 to 88.8 µM
same,IC50,[9],1.4 to 88.8 µM
COc1cc(/C=C/C(=O)c2ccc(OCC=C(C)C)c(OC)c2)ccc1OCC=C(C)C,inhibition at 10 µg/mL,[4],20%
same,inhibition at 10 µg/mL,[6],3.9%
C[C@@H]1[C@H](O)[C@@H](C)/C=C/C=C/C=C/C=C/C=C/C=C/C=C/[C@H](O[C@@H]2O[C@H](C)[C@@H](O)[C@H](N)[C@@H]2O)C[C@@H]2O[C@](O)(C[C@@H](O)C[C@@H](O)[C@H](O)CC[C@@H](O)C[C@@H](O)CC(=O)O[C@H]1C)C[C@H](O)[C@H]2C(=O)O [AMPHOTERICIN B],IC50,[2],0.28 µM
same,selectivity ratio,[5],216
same,inhibition at 0.5 µg/mL,[10],99%
same,CC50 at 20 h,[7],60.7 µM
CC(C)=CCC/C(C)=C/COc1cccc(/C=C/C(=O)c2ccccc2)c1,IC50,[8],1.4 to 88.8 µM
same,IC50,[9],1.4 to 88.8 µM
O=C(Cn1ccnc1[N+](=O)[O-])NCc1ccccc1 [BENZNIDAZOLE],IC50,[3],42.3 µM
same,inhibition at 10 µg/mL,[4],77.4%
same,CC50 at 20 h,[7],352 µM
COc1ccc(C(=O)/C=C/c2ccc(OC/C=C(\C)CCC=C(C)C)c(OC)c2)cc1OC,inhibition at 10 µg/mL,[4],22%
same,inhibition at 10 µg/mL,[6],13.5%
COc1ccc(C(=O)/C=C/c2ccc(OC/C=C(\C)CCC=C(C)C)c(OC)c2)cc1,inhibition at 10 µg/mL,[4],13.7%
same,inhibition at 10 µg/mL,[6],0.7%
CC(C)=CCC/C(C)=C/CC/C(C)=C/COc1cccc(/C=C/C(=O)c2ccccc2)c1,IC50,[8],1.4 to 88.8 µM
same,IC50,[9],1.4 to 88.8 µM
COc1cc(C(=O)/C=C/c2ccc(O)cc2)ccc1OC/C=C(\C)CCC=C(C)C,inhibition at 10 µg/mL,[4],-5.5%
same,inhibition at 10 µg/mL,[6],4.9%
COc1cc(/C=C/C(=O)c2ccc(OC/C=C(\C)CCC=C(C)C)c(OC)c2)ccc1OCC=C(C)C,selectivity ratio,[1],27.4
same,IC50,[3],30.1 µM
same,inhibition at 10 µg/mL,[4],43.9%
same,inhibition at 10 µg/mL,[6],-8%
same,CC50 at 20 h,[7],825 µM
COc1ccc(/C=C/C(=O)c2ccc(OCC=C(C)C)c(OC)c2)cc1,inhibition at 10 µg/mL,[4],7.9%
same,inhibition at 10 µg/mL,[6],1%
COc1ccc(/C=C/C(=O)c2ccc(OC/C=C(\C)CCC=C(C)C)c(OC)c2)cc1,inhibition at 10 µg/mL,[4],-11.6%
same,inhibition at 10 µg/mL,[6],0%
CC1CS(=O)(=O)CCN1/N=C/c1ccc([N+](=O)[O-])o1 (stereo not drawn) [NIFURTIMOX],selectivity ratio,[1],23.1
same,IC50,[3],8.7 µM
same,CC50 at 20 h,[7],201 µM
COc1ccc(C(=O)/C=C/c2ccc(OCC=C(C)C)c(OC)c2)cc1,inhibition at 10 µg/mL,[4],2.6%
same,inhibition at 10 µg/mL,[6],25.5%
COc1cc(/C=C/C(=O)c2cc(OC)c(OC)c(OC)c2)ccc1OC/C=C(\C)CCC=C(C)C,inhibition at 10 µg/mL,[4],31.6%
same,inhibition at 10 µg/mL,[6],11.3%
COc1cc(C(=O)/C=C/c2ccc(OC/C=C(\C)CCC=C(C)C)c(OC)c2)ccc1OCC=C(C)C,inhibition at 10 µg/mL,[4],33.2%
same,inhibition at 10 µg/mL,[6],-3.2%
COc1ccc(/C=C/C(=O)c2ccc(OC/C=C(\C)CCC=C(C)C)c(OC)c2)cc1OC,inhibition at 10 µg/mL,[4],28.3%
same,inhibition at 10 µg/mL,[6],27.3%
COc1cc(/C=C/C(=O)c2ccc(OC/C=C(\C)CCC=C(C)C)c(OC)c2)ccc1OC/C=C(\C)CCC=C(C)C,selectivity ratio,[1],33.5
same,IC50,[3],30.4 µM
same,inhibition at 10 µg/mL,[4],45%
same,inhibition at 10 µg/mL,[6],1%
same,CC50 at 20 h,[7],1020 µM
COc1ccc(/C=C/C(=O)c2ccc(OC/C=C(\C)CCC=C(C)C)cc2)cc1,IC50,[8],1.4 to 88.8 µM
same,IC50,[9],1.4 to 88.8 µM
COc1cc(C(=O)/C=C/c2ccc(O)cc2)ccc1OCC=C(C)C,inhibition at 10 µg/mL,[4],16.3%
same,inhibition at 10 µg/mL,[6],4.6%
CC(C)=CCOc1cccc(/C=C/C(=O)c2ccccc2)c1,IC50,[8],1.4 to 88.8 µM
same,IC50,[9],1.4 to 88.8 µM
COc1ccc(C(=O)/C=C/c2ccc(OCC=C(C)C)c(OC)c2)cc1OC,IC50,[2],31.8 µM
same,inhibition at 10 µg/mL,[4],11.8%
same,selectivity ratio,[5],55.1
same,inhibition at 10 µg/mL,[6],48.3%
same,CC50 at 20 h,[7],1750 µM
CC(C)=CCC/C(C)=C/CC/C(C)=C/COc1ccccc1/C=C/C(=O)c1ccccc1,IC50,[8],1.4 to 88.8 µM
same,IC50,[9],1.4 to 88.8 µM
COc1ccc(/C=C/C(=O)c2ccc(OCC=C(C)C)c(OC)c2)cc1OC,inhibition at 10 µg/mL,[4],25.3%
same,inhibition at 10 µg/mL,[6],15.6%
COc1cc(/C=C/C(=O)c2cc(OC)c(OC)c(OC)c2)ccc1OCC=C(C)C,selectivity ratio,[1],75.1
same,IC50,[2],16.2 µM
same,IC50,[3],17.5 µM
same,Activity,[11],Active
same,Activity,[12],Active
same,Activity,[13],Dose-dependent effect
same,Activity,[14],Active
same,inhibition at 10 µg/mL,[4],84%
same,Activity,[15],Active
same,selectivity ratio,[5],80.9
same,inhibition at 10 µg/mL,[6],71.3%
same,CC50 at 20 h,[7],1310 µM
COc1cc(/C=C/C(=O)c2ccc(O)cc2)ccc1OCC=C(C)C,inhibition at 10 µg/mL,[4],23.8%
same,inhibition at 10 µg/mL,[6],17.7%
COc1cc(/C=C/C(=O)c2ccc(O)cc2)ccc1OC/C=C(\C)CCC=C(C)C,inhibition at 10 µg/mL,[4],20.4%
same,inhibition at 10 µg/mL,[6],17.6%
CC(C)=CCOc1ccccc1/C=C/C(=O)c1ccccc1,IC50,[8],1.4 to 88.8 µM
same,IC50,[9],1.4 to 88.8 µM
COc1cc(C(=O)/C=C/c2cc(OC)c(OC)c(OC)c2)ccc1OC/C=C(\C)CCC=C(C)C,inhibition at 10 µg/mL,[4],-0.8%
same,inhibition at 10 µg/mL,[6],2.1%
